# Calls of active or inactive are those of the source. The calls are words filed in the database; no cut-off is given here.
# How the values were obtained:
# [1] = target: Protein cereblon/Signal transducer and activator of transcription 3 (Homo sapiens, UniProt P40763+Q96SW2); experiment: Protac activity at CRBN/STAT3 in human BxPC-3 cells assessed as increase in inhibition of STAT3 protein levels at 2 to 3 uM incubated for 16 hrs in presence of protein synthesis inhibitor cycloheximide by western blot analysis; format: cell-based; conditions: dose 2-3 µM
# Procedure, shortened: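 BxPC-3 cells pretreated 1 h with cycloheximide, then test agent for 16 h. Lysates immunoblotted for STAT3 and NQO1 against GAPDH, fluorescent imaging.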
# [2] = target: Protein cereblon/Pleckstrin homology-like domain family B member 1 (Homo sapiens) (UniProt Q96SW2+Q86UU1); experiment: Protac activity at CRBN/PHLDB1 in human BxPC-3 cells assessed as PHLDB1 degradation incubated for 16 hrs by proteomic analysis; format: cell-based
# Procedure, shortened: (§1)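 TMT 10plex proteomics. […] Samples (75 μg) were reduced with DTT, alkylated with 2-chloroacetamide, acetone-precipitated, trypsin-digested overnight at 37 °C and TMT-labeled for LC-MS/MS relative quantitation.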
# [3] = target: Protein cereblon/Nectin-1 (Homo sapiens) (UniProt Q96SW2+Q15223); experiment: Protac activity at CRBN/Nectin-1 in human BxPC-3 cells assessed as Nectin-1 degradation incubated for 16 hrs by proteomic analysis; format: cell-based; procedure, shortened: as §1
# [4] = Upregulation of SYNC protein levels in human BxPC-3 cells incubated for 16 hrs by proteomic analysis; format: functional
# Procedure, shortened: (§2)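 BxPC-3 cells exposed 16 h in triplicate (control, PROTAC) or duplicate (other arms); lysed in RIPA at 4 °C, 75 μg protein per sample. Reduced with DTT (1 h, 55 °C), alkylated with 2-chloroacetamide, acetone-precipitated, trypsin-digested overnight at 37 °C, TMT 10plex labelled, relative quantitation by LC-tandem MS.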
# [5] = target: T1, Protein cereblon/E3 ubiquitin-protein ligase ZFP91 (Homo sapiens, UniProt Q96SW2+Q96JP5); experiment: Protac activity at CRBN/ZFP91 in human BxPC-3 cells assessed as ZF91 protein degradation at 1 uM incubated for 16 hrs in presence of proteasome inhibitor carfilzomib by western blot analysis; format: cell-based
# T1 sequence (Q96JP5 2-570 partner limits assumed): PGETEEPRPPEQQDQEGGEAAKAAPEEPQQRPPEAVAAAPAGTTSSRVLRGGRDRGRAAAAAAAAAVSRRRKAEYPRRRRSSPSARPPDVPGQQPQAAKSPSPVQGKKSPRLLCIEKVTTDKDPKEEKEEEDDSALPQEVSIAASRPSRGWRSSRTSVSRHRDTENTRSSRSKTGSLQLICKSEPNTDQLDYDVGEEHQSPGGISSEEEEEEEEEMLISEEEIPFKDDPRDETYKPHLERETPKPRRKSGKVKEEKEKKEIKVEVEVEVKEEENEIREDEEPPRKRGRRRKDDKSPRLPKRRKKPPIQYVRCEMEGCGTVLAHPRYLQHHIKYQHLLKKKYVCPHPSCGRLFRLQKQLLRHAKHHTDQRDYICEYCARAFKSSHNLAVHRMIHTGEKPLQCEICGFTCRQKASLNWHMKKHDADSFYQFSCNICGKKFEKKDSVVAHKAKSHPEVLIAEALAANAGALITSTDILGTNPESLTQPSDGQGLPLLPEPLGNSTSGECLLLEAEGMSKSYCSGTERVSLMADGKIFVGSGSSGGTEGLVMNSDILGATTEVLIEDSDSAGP
# T1 sequence (Q96SW2 whole entry): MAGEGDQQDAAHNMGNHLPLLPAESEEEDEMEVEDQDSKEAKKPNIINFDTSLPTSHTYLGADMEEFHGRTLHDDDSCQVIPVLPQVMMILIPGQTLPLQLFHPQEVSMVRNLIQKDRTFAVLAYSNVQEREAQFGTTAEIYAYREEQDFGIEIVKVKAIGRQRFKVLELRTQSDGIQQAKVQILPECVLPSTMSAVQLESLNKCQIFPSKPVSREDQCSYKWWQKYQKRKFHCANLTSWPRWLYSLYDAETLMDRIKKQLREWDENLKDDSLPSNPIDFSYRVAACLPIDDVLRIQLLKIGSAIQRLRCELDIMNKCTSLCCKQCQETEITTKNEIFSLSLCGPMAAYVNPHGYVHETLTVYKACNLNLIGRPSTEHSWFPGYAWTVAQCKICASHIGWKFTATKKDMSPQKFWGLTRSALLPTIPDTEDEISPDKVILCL
# Procedure, shortened: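 BxPC-3 cells pretreated 1 h with carfilzomib at 1 μM, then exposed 16 h. Lysates blotted for ZFP91 with GAPDH control; bands quantified by densitometry.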
# [6] = target: T1, Protein cereblon/E3 ubiquitin-protein ligase ZFP91; experiment: Protac activity at CRBN/ZFP91 in human BxPC-3 cells assessed as degradation of ZFP91 at 0.5 uM incubated for 16 hrs in presence of napabucasin by western blot analysis; format: cell-based
# Procedure, shortened: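 Whole-cell lysates immunoblotted for ZFP91, GAPDH reference, densitometric quantification.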
# HEK293 = experiment: Antiproliferative activity against human HEK293 cells assessed as reduction in cell viability incubated for 24 hrs by MTT assay; format: functional, cell-based; conditions: HEK293, 24 h
# Procedure, shortened: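 HEK-293 cells were treated with compound for 24 h, in parallel with the luciferase reporter assay. Viability was read by MTT absorbance at 570 nm, and IC50 was taken from three independent experiments.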
# [7] = target: Protein cereblon/E3 SUMO-protein ligase NSE2 (Homo sapiens) (UniProt Q96SW2+Q96MF7); experiment: Protac activity at CRBN/NSMCE2 in human BxPC-3 cells assessed as NSMCE2 degradation incubated for 16 hrs by proteomic analysis; format: cell-based; procedure, shortened: as §1
# Sequence of Protein cereblon/E3 SUMO-protein ligase NSE2 (Homo sapiens) (Q96MF7 whole entry, looked up): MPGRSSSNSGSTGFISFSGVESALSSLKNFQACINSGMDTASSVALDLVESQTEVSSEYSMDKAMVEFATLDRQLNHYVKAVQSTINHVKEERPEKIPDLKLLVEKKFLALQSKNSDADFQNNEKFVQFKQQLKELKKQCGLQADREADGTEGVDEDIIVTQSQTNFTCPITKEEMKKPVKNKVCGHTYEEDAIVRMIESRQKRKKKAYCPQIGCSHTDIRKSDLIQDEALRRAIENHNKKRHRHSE
# Sequence of Protein cereblon/E3 SUMO-protein ligase NSE2 (Homo sapiens) (Q96SW2 whole entry, looked up): as the sequence (Q96SW2 whole entry) above
# [8] = target: Protein cereblon/Methylated-DNA--protein-cysteine methyltransferase (Homo sapiens) (UniProt P16455+Q96SW2); experiment: Protac activity at CRBN/MGMT in human BxPC-3 cells assessed as MGMT degradation incubated for 16 hrs by proteomic analysis; format: cell-based; procedure, shortened: as §1
# [9] = target: Protein cereblon/Eukaryotic peptide chain release factor GTP-binding subunit ERF3A (Homo sapiens) (UniProt Q96SW2+P15170); experiment: Protac activity at CRBN/GSPT in human BxPC-3 cells assessed as degradation of GSPT at 1 to 3 uM incubated for 16 hrs by western blot analysis; format: cell-based; conditions: dose 1-3 µM
# Procedure, shortened: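 BxPC-3 cells were treated with compound for 16 h, then lysed and immunoblotted for GSPT (1:1000) alongside GAPDH. Detection used fluorescent secondary antibodies on an Odyssey imager, and bands were quantified by densitometry.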
# [10] = Upregulation of ECM1 protein levels in human BxPC-3 cells incubated for 16 hrs by proteomic analysis; format: functional; procedure, shortened: as §2
# [11] = Upregulation of GDF15 protein levels in human BxPC-3 cells incubated for 16 hrs by proteomic analysis; format: functional; procedure, shortened: as §2
# [12] = target: Protein cereblon/Serine/threonine-protein kinase PLK1 (Homo sapiens) (UniProt P53350+Q96SW2); experiment: Protac activity at CRBN/PLK1 in human BxPC-3 cells assessed as PKL1 degradation incubated for 16 hrs by proteomic analysis; format: cell-based; procedure, shortened: as §1
# [13] = target: Protein cereblon/Endothelial differentiation-related factor 1 (Homo sapiens) (UniProt Q96SW2+O60869); experiment: Protac activity at CRBN/EDF1 in human BxPC-3 cells assessed as EDF1 degradation incubated for 16 hrs by proteomic analysis; format: cell-based; procedure, shortened: as §1
# [14] = target: Protein cereblon/Signal transducer and activator of transcription 2 (Homo sapiens) (UniProt Q96SW2+P52630); experiment: Protac activity at CRBN/STAT2 in human BxPC-3 cells assessed as STAT2 degradation incubated for 16 hrs by proteomic analysis; format: cell-based; procedure, shortened: as §1
# MIA PaCa-2 = experiment: Effect on NQO1 expression in human MIA PaCa-2 cells at […] to 1 uM incubated for 16 hrs by western blot analysis; format: functional, cell-based; conditions: dose 0.5-1 µM
# Procedure, shortened: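 Cells were seeded in 6-well plates (BxPC-3 500 × 10^3, MIA PaCa-2 200 × 10^3 cells/well) and exposed to compound for 16 h. Lysis was at 4 °C by sonication in Tris/NaCl/Triton/SDS buffer, pH 7.4, with protease and phosphatase inhibitors. Lysates were run on SDS-PAGE, transferred to PVDF and probed for STAT3, pSTAT3 and NQO1 with GAPDH as loading control. Immunoblots were imaged on an Odyssey system.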
# [15] = Upregulation of RhoB protein levels in human BxPC-3 cells incubated for 16 hrs by proteomic analysis; format: functional; procedure, shortened: as §2
# [16] = target: Protein cereblon/WD repeat- and FYVE domain-containing protein 4 (Homo sapiens) (UniProt Q96SW2+Q6ZS81); experiment: Protac activity at CRBN/WDFY4 in human BxPC-3 cells assessed as WDFY4 degradation incubated for 16 hrs by proteomic analysis; format: cell-based; procedure, shortened: as §2
# Sequence of Protein cereblon/WD repeat- and FYVE domain-containing protein 4 (Homo sapiens) (Q6ZS81 whole entry, looked up, the tested form may be a part): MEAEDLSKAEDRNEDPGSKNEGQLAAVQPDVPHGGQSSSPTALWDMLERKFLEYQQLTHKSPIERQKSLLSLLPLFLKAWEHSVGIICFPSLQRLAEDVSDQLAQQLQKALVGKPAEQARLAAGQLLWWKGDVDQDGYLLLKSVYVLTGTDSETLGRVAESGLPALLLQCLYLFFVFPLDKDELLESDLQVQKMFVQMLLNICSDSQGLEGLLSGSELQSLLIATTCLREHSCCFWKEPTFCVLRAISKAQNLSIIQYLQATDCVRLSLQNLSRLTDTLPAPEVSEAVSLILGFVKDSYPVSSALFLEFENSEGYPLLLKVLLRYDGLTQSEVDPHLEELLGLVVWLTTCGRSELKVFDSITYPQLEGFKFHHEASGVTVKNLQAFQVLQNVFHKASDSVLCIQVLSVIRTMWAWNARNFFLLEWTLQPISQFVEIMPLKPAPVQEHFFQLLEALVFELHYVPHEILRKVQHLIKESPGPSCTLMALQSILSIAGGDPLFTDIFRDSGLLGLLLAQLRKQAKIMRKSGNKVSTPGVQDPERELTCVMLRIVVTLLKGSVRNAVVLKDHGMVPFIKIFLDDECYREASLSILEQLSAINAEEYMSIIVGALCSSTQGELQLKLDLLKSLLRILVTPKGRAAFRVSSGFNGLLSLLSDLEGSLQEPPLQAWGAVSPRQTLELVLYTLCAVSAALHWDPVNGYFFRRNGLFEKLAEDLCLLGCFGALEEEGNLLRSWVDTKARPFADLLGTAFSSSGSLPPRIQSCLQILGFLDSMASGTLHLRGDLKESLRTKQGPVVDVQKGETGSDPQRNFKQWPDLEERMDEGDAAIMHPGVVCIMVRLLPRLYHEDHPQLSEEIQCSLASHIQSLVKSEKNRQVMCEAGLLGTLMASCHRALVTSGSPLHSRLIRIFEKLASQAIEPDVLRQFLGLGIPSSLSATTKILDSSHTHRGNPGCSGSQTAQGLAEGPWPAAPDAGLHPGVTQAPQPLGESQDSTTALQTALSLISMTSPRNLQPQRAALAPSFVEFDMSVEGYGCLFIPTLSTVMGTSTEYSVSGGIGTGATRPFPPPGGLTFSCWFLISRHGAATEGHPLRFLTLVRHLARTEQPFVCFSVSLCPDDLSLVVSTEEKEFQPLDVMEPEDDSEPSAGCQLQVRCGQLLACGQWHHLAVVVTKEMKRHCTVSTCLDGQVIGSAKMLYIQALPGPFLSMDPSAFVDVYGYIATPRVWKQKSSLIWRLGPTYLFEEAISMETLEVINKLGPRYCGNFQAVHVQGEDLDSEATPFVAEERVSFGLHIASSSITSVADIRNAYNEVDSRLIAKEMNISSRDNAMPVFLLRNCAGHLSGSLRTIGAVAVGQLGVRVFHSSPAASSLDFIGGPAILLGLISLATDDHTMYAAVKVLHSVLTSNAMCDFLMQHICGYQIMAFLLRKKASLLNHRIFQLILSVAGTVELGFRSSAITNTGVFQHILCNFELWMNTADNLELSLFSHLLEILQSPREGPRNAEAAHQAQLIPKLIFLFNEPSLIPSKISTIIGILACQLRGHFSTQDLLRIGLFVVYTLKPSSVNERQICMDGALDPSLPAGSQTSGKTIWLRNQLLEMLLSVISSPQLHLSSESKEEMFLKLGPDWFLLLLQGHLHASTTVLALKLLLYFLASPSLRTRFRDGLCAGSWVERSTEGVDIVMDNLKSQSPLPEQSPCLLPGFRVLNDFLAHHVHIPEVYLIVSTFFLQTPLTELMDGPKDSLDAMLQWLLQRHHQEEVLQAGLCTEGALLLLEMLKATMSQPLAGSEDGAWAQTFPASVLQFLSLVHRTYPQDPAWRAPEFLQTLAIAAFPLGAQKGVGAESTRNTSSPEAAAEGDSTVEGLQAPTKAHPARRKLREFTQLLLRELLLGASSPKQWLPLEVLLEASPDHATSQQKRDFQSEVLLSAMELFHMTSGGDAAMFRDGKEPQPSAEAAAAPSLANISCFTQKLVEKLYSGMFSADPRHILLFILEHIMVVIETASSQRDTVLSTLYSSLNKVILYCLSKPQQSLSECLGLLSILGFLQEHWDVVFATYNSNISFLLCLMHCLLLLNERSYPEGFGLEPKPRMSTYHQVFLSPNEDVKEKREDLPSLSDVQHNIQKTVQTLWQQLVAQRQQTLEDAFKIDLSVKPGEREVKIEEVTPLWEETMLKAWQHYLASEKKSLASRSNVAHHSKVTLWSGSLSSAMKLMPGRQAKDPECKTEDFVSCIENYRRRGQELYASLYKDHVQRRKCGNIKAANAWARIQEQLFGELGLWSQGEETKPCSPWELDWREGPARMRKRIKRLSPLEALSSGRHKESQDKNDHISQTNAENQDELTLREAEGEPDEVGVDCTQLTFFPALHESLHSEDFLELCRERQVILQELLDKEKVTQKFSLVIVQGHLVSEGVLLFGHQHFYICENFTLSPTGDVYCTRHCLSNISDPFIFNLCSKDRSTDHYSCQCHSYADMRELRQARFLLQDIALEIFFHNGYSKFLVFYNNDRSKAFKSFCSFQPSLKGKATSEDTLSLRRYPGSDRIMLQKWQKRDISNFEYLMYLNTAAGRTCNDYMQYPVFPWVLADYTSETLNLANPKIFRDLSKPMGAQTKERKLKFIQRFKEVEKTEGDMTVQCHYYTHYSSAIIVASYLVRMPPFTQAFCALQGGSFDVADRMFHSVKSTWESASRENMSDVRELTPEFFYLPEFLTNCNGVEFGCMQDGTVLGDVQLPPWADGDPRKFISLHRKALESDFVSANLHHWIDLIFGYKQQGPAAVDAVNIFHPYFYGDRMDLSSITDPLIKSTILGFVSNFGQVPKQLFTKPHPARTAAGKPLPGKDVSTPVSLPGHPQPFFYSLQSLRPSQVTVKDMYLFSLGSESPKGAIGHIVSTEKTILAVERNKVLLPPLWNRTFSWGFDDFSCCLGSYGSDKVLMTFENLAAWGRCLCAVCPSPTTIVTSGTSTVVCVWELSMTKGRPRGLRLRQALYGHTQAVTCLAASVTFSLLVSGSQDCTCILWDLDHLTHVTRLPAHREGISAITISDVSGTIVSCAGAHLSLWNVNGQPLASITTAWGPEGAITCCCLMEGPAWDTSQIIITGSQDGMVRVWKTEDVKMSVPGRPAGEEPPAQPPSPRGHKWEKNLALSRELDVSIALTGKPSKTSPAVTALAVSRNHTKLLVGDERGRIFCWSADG
# Sequence of Protein cereblon/WD repeat- and FYVE domain-containing protein 4 (Homo sapiens) (Q96SW2 whole entry, looked up, the tested form may be a part): as the sequence (Q96SW2 whole entry) above
# [17] = Upregulation of BACH1 protein levels in human BxPC-3 cells incubated for 16 hrs by proteomic analysis; format: functional; procedure, shortened: as §2
# [18] = target: T1, Protein cereblon/E3 ubiquitin-protein ligase ZFP91; experiment: Protac activity at CRBN/ZFP91 in human BxPC-3 cells assessed as alteration of ZF91 protein levels at 0.5 uM incubated for 16 hrs in presence of NQO1 inhibitor dicoumarol; format: cell-based
# Procedure, shortened: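 BxPC-3 cells treated 16 h with or without dicoumarol; carfilzomib added 1 h before treatments. ZFP91 immunoblotted against GAPDH.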
# [19] = Upregulation of HMGCR protein levels in human BxPC-3 cells incubated for 16 hrs by proteomic analysis; format: functional; procedure, shortened: as §2
# [20] = Upregulation of EPHB3 protein levels in human BxPC-3 cells incubated for 16 hrs by proteomic analysis; format: functional; procedure, shortened: as §2
# [21] = target: Protein cereblon/G2/mitotic-specific cyclin-B1 (Homo sapiens) (UniProt P14635+Q96SW2); experiment: Protac activity at CRBN/CCNB1 in human BxPC-3 cells assessed as CCNB1 degradation incubated for 16 hrs by proteomic analysis; format: cell-based; procedure, shortened: as §1
# Sequence of Protein cereblon/G2/mitotic-specific cyclin-B1 (Homo sapiens) (P14635 whole entry, looked up): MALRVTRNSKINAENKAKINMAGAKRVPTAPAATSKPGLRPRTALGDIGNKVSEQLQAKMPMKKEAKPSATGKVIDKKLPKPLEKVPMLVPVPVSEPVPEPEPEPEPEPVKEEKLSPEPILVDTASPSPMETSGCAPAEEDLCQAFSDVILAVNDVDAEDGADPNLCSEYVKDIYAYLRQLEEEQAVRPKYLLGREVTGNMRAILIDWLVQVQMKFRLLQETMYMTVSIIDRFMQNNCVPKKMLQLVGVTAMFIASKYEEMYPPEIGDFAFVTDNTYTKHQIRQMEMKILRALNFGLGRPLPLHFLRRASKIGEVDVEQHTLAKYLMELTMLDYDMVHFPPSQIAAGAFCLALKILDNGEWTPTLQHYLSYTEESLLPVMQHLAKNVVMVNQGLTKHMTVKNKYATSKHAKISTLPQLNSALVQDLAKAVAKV
# Sequence of Protein cereblon/G2/mitotic-specific cyclin-B1 (Homo sapiens) (Q96SW2 whole entry, looked up): as the sequence (Q96SW2 whole entry) above
smiles,measurement,setting,value
O=C1CCC(N2C(=O)c3cccc(NCCCCCC4CCN(CCNC(=O)c5cc6c(o5)C(=O)c5ccccc5C6=O)CC4)c3C2=O)C(=O)N1 (stereo not drawn),Activity,[1],Active
same,log2FC,[2],-0.64
same,log2FC,[3],-0.63
same,log2FC,[4],1.04
same,Activity,[5],inactive
same,Activity,[6],Active
same,IC50,HEK293,8.7 µM
same,log2FC,[7],-0.63
same,log2FC,[8],-0.63
same,Activity,[9],inactive
same,log2FC,[10],0.76
same,log2FC,[11],0.69
same,log2FC,[12],-1.25
same,log2FC,[13],-0.82
same,log2FC,[14],-0.9
same,Activity,MIA PaCa-2,inactive
same,log2FC,[15],0.73
same,log2FC,[16],-0.78
same,log2FC,[17],0.6
same,Activity,[18],inactive
same,log2FC,[19],0.83
same,log2FC,[20],0.65
same,log2FC,[21],-0.84

# Source: ChEMBL document CHEMBL4706672 (J Med Chem, 2021)
